Data as given in ChEMBL document CHEMBL2311288, “Discovery of liver-targeted inhibitors of stearoyl-CoA desaturase (SCD1)” (Bioorg Med Chem Lett, 2013).

Legend:
Acyl-CoA desaturase 1 [1] = target: T1, Acyl-CoA desaturase 1 (Rattus norvegicus, UniProt P07308); test: Inhibition of rat SCD1 by rat microsomal assay
T1 sequence (P07308 whole entry): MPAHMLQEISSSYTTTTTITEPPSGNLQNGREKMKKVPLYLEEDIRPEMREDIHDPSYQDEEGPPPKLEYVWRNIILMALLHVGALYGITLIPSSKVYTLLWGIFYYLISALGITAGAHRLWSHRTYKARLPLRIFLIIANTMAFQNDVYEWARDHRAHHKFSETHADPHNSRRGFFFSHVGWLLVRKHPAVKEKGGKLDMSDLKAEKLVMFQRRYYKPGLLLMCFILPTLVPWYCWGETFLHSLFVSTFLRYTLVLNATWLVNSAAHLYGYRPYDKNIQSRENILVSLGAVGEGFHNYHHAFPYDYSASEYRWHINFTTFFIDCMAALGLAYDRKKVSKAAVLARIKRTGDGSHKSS
Summary of the method: (§1)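 Microsomal desaturase activity was measured in 100 mM Tris HCl pH 7.3 with 2 mM NADH and [9,10-3H]stearoyl-CoA for 15 min at room temperature. The reaction was stopped on ice with trichloroacetic acid, then passed through activated charcoal, and tritium in the filtrate was counted. Compounds were tested in 2% DMSO final. Percent inhibition = (total−sample)/(total−blank)×100, with the blank set by 10⁻⁴ M of a standard inhibitor.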

[2] = Plasma concentration in rat at 10 mg/kg measured after 6 hrs; format: ADME, organism-based; parameters: dose 10 mg/kg
Summary of the method: (§2)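 Rats were given a single 10 mg/kg dose. Plasma exposure (AUC, Cmax) was determined, and drug concentrations in plasma, brain and liver were measured at 6 h post-dose. The liver/plasma ratio was taken from the 6 h levels.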

[3] = Drug level in liver in rat at 10 mg/kg measured after 6 hrs; format: ADME, organism-based; parameters: dose 10 mg/kg; details: read-out: Drug uptake; summary of the method: as §2
[4] = Cmax in rat at 10 mg/kg; format: ADME, organism-based; parameters: dose 10 mg/kg; details: in vivo; summary of the method: as §2
Rattus norvegicus = test: AUC in rat at 10 mg/kg; format: ADME, organism-based, Plasma; parameters: dose 10 mg/kg; details: in vivo; summary of the method: as §2
[5] = Ratio of drug level in liver to plasma of rat at 10 mg/kg measured after 6 hrs; format: ADME, organism-based; parameters: dose 10 mg/kg; summary of the method: as §2
Acyl-CoA desaturase 1 [6] = target: T2, Acyl-CoA desaturase 1 (Mus musculus, UniProt P13516); test: Inhibition of mouse SCD1; summary of the method: as §1
T2 sequence (P13516 whole entry): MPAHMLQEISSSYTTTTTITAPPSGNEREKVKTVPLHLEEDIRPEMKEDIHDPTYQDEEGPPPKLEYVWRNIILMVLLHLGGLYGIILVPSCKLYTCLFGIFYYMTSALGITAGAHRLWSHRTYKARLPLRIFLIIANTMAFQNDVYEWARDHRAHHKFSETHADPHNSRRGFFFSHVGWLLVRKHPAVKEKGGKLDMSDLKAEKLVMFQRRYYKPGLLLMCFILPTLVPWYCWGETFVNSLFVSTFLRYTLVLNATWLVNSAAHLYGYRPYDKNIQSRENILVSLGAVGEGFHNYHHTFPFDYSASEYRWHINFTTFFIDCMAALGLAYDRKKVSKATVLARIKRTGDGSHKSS

Row | SMILES | IC50 (Acyl-CoA desaturase 1 [1]) [nM] | other results
1 | CCCNC(=O)c1ccc(N2CCC3(CC2)CCN(Cc2cccc(C(F)(F)F)c2)c2ccccc2O3)nn1 | 130 | 
2 | CC(=O)NCC(=O)N1CCC2(CC1)CCN(Cc1cccc(OC(F)(F)F)c1)c1ccccc1O2 | 680 | 
3 | O=C(O)Cn1nnc(-c2cc(N3CCC(Oc4ccccc4C(F)(F)F)CC3)no2)n1 | 3 | 
4 | CC(=O)NCC(=O)N1CCC2(CC1)CCN(CCc1ccc(C(C)C)cc1)c1ccccc1O2 | 42 | concentration at 6 h [2]: 100 ng/g; concentration at 6 h [3]: 1660 ng/g; Cmax [4]: 875 ng/g; AUC (Rattus norvegicus): 2608 ng·h/g; Kp at 6 h [5]: 17
5 | CC(=O)NCC(=O)N1CCC2(CC1)CCN(Cc1ccccc1)c1ccccc1O2 | 1200 | 
6 | Fc1cccc2c1CCC1(CCN(c3ccc(-c4nnc(Cc5cccnc5)o4)nn3)CC1)O2 | 2 | 
7 | CC(=O)NCC(=O)N1CCC2(CC1)CCN(Cc1cccc(F)c1)c1ccccc1O2 | > 10000 | 
8 | NC(=O)c1ccc(N2CCC3(CC2)CCN(Cc2cccc(C(F)(F)F)c2)c2ccccc2O3)nn1 | 10 | 
9 | O=C(NCCC1CC1)c1ccc(N2CCC3(CC2)CCN(Cc2cccc(C(F)(F)F)c2)c2ccccc2O3)nn1 | 4 | concentration at 6 h [3]: < 10 ng/g; Cmax [4]: 209 ng/g; AUC (Rattus norvegicus): 105 ng·h/g
10 | CC(C)(C)c1ccc(CN2CCC3(CCN(C(=O)CNC(=O)c4ccco4)CC3)Oc3ccccc32)cc1 | 19 | 
11 | CC(=O)NCC(=O)N1CCC2(CC1)CCN(Cc1ccccc1C)c1ccccc1O2 | 1200 | 
12 | CNC(=O)c1cnc(N2CCC3(CC2)CCN(Cc2ccc(C(C)(C)C)cc2)c2ccccc2O3)s1 | 4 | 
13 | CC(=O)NCC(=O)N1CCC2(CC1)CCN(CCc1ccccc1)c1ccccc1O2 | 1600 | 
14 | CCc1ccccc1CN1CCC2(CCN(C(=O)CNC(C)=O)CC2)Oc2ccccc21 | 430 | 
15 | Cc1c(C(=O)Nc2ccn(C)n2)ncn1Cc1cccc(C(F)(F)F)c1 | 11.7 | 
16 | O=C(CO)Nc1ccc2ncn(Cc3ccc(Cl)c(Cl)c3)c(=O)c2c1 | 261 | 
17 | COc1cccc(CN2CCC3(CCN(C(=O)CNC(C)=O)CC3)Oc3ccccc32)c1 | 1800 | 
18 | CC(=O)NCC(=O)N1CCC2(CC1)CCN(CC(C)C)c1ccccc1O2 | > 10000 | 
19 | O=C(NCCC1CC1)c1ccc(N2CCC3(CC2)CCN(Cc2cccc(C(F)(F)F)c2)c2ccccc2O3)cc1 | 2200 | 
20 | CC(=O)NCC(=O)N1CCC2(CC1)CCN(Cc1ccccc1F)c1ccccc1O2 | > 10000 | 
21 | O=C(NCC(=O)N1CCC2(CC1)CCN(Cc1cccc(C(F)(F)F)c1)c1ccccc1O2)c1ccco1 | 380 | 
22 | O=C(O)c1ccc(N2CCC3(CC2)CCN(Cc2cccc(C(F)(F)F)c2)c2ccccc2O3)nn1 | 4700 | 

Row | SMILES | IC50 (Acyl-CoA desaturase 1 [1]) [nM] | other results
23 | CCCN1CCC2(CCN(C(=O)CNC(C)=O)CC2)Oc2ccccc21 | > 10000 | 
24 | N#Cc1cnc(N2CCC3(CC2)CCN(Cc2cccc(C(F)(F)F)c2)c2ccccc2O3)s1 | 1 | concentration at 6 h [2]: 72 ng/g; concentration at 6 h [3]: 1510 ng/g; Cmax [4]: 105 ng/g; AUC (Rattus norvegicus): 383 ng·h/g; Kp at 6 h [5]: 20
25 | CNC(=O)c1cnc(N2CCC3(CC2)CCN(Cc2cccc(C(F)(F)F)c2)c2ccccc2O3)s1 | 3 | AUC (Rattus norvegicus): 0 ng·h/g
26 | CCc1ccc(CN2CCC3(CCN(C(=O)CNC(C)=O)CC3)Oc3ccccc32)cc1 | 57 | concentration at 6 h [2]: 19 ng/g; concentration at 6 h [3]: < 100 ng/g; Cmax [4]: 579 ng/g; AUC (Rattus norvegicus): 1288 ng·h/g
27 | CC(=O)NCC(=O)N1CCC2(CC1)CCN(Cc1ccccc1Cl)c1ccccc1O2 | 1200 | 
28 | CC(=O)NCC(=O)N1CCC2(CC1)CCN(Cc1ccc(C(C)(C)C)cc1)c1ccccc1O2 | 17 | concentration at 6 h [2]: 210 ng/g; concentration at 6 h [3]: 2670 ng/g; Cmax [4]: 1100 ng/g; AUC (Rattus norvegicus): 3464 ng·h/g; Kp at 6 h [5]: 13
29 | COc1ccc(C(F)(F)F)c(C(=O)N2CCN(c3ccc(C(=O)NCCCc4ccccc4)cn3)CC2)c1 | 100 | 
30 | CC(=O)NCC(=O)N1CCC2(CC1)CCN(Cc1ccc(Cl)cc1)c1ccccc1O2 | > 10000 | 
31 | CC(=O)NCC(=O)N1CCC2(CC1)CCN(c1ccccc1)c1ccccc1O2 | > 10000 | 
32 | CC(C)(C)c1ccc(CC(=O)N2CCC3(CC2)CCN(CC#N)c2ccccc2O3)cc1 | 440 | 
33 | CC(C)(C)c1ccc(CN2CCC3(CCN(C(=O)CNC(=O)c4cccnc4)CC3)Oc3ccccc32)cc1 | 1500 | concentration at 6 h [2]: 18 ng/g; concentration at 6 h [3]: 232 ng/g; Cmax [4]: 169 ng/g; AUC (Rattus norvegicus): 341 ng·h/g; Kp at 6 h [5]: 13
34 | NC(=O)c1cnc(N2CCC3(CC2)CCN(Cc2cccc(C(F)(F)F)c2)c2ccccc2O3)s1 | 3 | concentration at 6 h [3]: < 10 ng/g; Cmax [4]: 45 ng/g; AUC (Rattus norvegicus): 58 ng·h/g
35 | O=C(NCC(=O)N1CCC2(CC1)CCN(Cc1cccc(C(F)(F)F)c1)c1ccccc1O2)c1ccccc1 | 2600 | 
36 | CC(=O)NCC(=O)N1CCC2(CC1)CCN(Cc1ccc(C)cc1)c1ccccc1O2 | 1100 | 
37 | CC(C)(C)c1ccc(CN2CCC3(CCN(c4ccc(C(=O)NCCC5CC5)nn4)CC3)Oc3ccccc32)cc1 | 40 | 
38 | COc1ccccc1CN1CCC2(CCN(C(=O)CNC(C)=O)CC2)Oc2ccccc21 | 2900 | 
39 | CC(=O)NCC(=O)N1CCC2(CC1)CCN(Cc1cccc(Cl)c1)c1ccccc1O2 | 830 | 
40 | CC(=O)NCC(=O)N1CCC2(CC1)CCN(Cc1ccc(F)cc1)c1ccccc1O2 | 460 | 
41 | CC(=O)NCC(=O)N1CCC2(CC1)CCN(CCC(C)C)c1ccccc1O2 |  | IC50 (Acyl-CoA desaturase 1 [6]): 6400 nM
42 | O=C(NCCC1CC1)c1cnc(N2CCC3(CC2)CCN(Cc2cccc(C(F)(F)F)c2)c2ccccc2O3)s1 | 930 | 
43 | CC(=O)NCC(=O)N1CCC2(CC1)CCN(Cc1cccc(C(F)(F)F)c1)c1ccccc1O2 | 32 | 
44 | O=C(NCCC1CC1)c1ccc(N2CCC3(CC2)CCN(Cc2cccc(C(F)(F)F)c2)c2ccccc2O3)nc1 | 12 | concentration at 6 h [3]: < 10 ng/g; Cmax [4]: 45 ng/g; AUC (Rattus norvegicus): 23 ng·h/g
